Many of the other results were omitted from the sample, so hits are more common in it than they were.
Lmaj promast: inhibitors of Leishmania major promastigote growth; Leishmania major promastigotes, resazurin fluorescence viability; inhibition, % at 10 µM; 9% of 200,000 active;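 note: promastigotes grown with compound for 44 hours at 28 °C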
ABCB1 block: inhibitors of human ABCB1 transporter, ABCG2 counter-screen. CCRF-Adr cells, JC-1 efflux, flow cytometry. inhibition, % at 6.6 µM. 0.067% of 190,000 active; in the data active = inhibition above about 40%;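 note: higher value means more JC-1 retained so stronger ABCB1 efflux block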
Avidin fluor: avidin bead compound fluorescence profile | 0.38% of 220,000 active | Avidin beads, compound fluorescence 488/530 nm, flow cytometry; stronger effect = higher value | AID 1775 | fluorescence (KMESF) at 10 µM; in the data active = fluorescence above about 47
ABCG2 block: human ABCG2 inhibition, ABCB1 as counter-screen; AID 1325; IgMXP3 cells, JC-1 efflux, flow cytometry; 0.1% of 190,000 active; inhibition, % at 6.6 µM;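 active = inhibition above 80%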
Target sequence (Q9UNQ0 whole entry, looked up): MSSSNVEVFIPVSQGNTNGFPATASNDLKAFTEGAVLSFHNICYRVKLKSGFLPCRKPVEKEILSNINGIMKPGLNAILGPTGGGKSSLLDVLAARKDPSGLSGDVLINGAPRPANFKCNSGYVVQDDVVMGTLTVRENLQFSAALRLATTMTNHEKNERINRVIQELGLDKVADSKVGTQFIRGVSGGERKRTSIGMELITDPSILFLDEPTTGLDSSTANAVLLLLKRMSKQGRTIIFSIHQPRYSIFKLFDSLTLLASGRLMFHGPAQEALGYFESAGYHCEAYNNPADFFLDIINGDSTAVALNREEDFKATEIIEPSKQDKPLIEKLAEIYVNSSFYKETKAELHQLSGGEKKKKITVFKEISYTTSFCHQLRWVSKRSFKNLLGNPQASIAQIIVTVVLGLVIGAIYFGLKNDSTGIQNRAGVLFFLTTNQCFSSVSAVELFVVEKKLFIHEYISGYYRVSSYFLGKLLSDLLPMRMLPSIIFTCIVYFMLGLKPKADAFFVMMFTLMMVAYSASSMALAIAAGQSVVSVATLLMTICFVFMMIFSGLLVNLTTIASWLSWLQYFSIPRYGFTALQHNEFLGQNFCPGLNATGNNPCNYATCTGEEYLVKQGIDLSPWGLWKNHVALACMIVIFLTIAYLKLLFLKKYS
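System: two drug-resistant human cell lines, ABCG2 and ABCB1; controls: nicardipine high and DMSO low controls; times: 10 min exposure at 25 °C with rotation, no wash; detection: flow cytometry of retained JC-1 fluorescence; read-out basis: percent efflux inhibition, scaled nicardipine 100% to DMSO 0%; doses: one concentration, 6.6 µM final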
GSH fluor: GSH bead compound fluorescence profile; GSH beads flow cytometry, compound fluorescence 488/530 nm; stronger effect = higher value; 0.25% of 190,000 active; AID 1776; fluorescence (KMESF) at 10 µM; in the data active = fluorescence above about 89;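 note: glutathione beads carrying GST-tagged Bcl family fusion proteins plus one bare bead set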
PKD1 kinase inh: inhibitors of human PKD1 kinase | AID 797 | PKD1 kinase fluorescence polarization assay | 0.056% of 200,000 active | inhibition, % (concentration not given with the values) | Q15139
Lmaj promast 1uM: inhibitors of Leishmania major promastigote growth, repeat at 1 uM | shares compounds with Lmaj promast | L. major promastigote growth, resazurin fluorescence, 48 h | inhibition, % at 1 µM | 13% of 1,100 active | AID 1258;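 active = inhibition above about 50% in both repeat tests, limit read from the data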
Large screens that a line does not name were inactive (follow-up assays come after a bar, where shown). Cut-off read from the data, not from the text of the source, unless noted: active = inhibition above about 50%; inactive = the rest.

Cc1sccc1/C=N/NC(=O)c1cccc2ccccc12	none
Cc1ccc(NC(=O)N2CCCN(Cc3ccc(F)cc3)C2)cc1C	Lmaj promast 94 | Lmaj promast 1uM 53
Cc1nc(Oc2ccccc2)c2ccccc2n1	Lmaj promast 57 | Lmaj promast 1uM inactive
O=C(NC(Cc1ccccc1)C(=O)O)/C(=C/c1ccccc1)NC(=O)c1cccc(Br)c1 (stereo not given)	none
Cn1c(=NC(=O)c2ccco2)sc2ccccc21	none
O=C(C1=C[C@H](c2ccc(Br)cc2)C[C@H](OCCCCO)O1)N1CCN(Cc2ccc3c(c2)OCO3)CC1	Lmaj promast 84 | Lmaj promast 1uM inactive
CCOC(=O)c1cnn(-c2ccc(F)cc2)c1N	none
Cc1ccc(-c2cc3cccc[n+]3cc2-c2ccc(C)cc2)cc1	Lmaj promast 100 | Lmaj promast 1uM 91
CCCc1n[nH]c2c1/C(=N/O)CC(c1ccccc1)C2 (stereo not given)	Lmaj promast 81 | Lmaj promast 1uM 59
O=C1CCCc2c1cc(-c1ccccc1)n2-c1ccc(O)cc1	Lmaj promast 53 | Lmaj promast 1uM inactive
O=C(NC(=S)N1CCN(C(c2ccccc2)c2ccccc2)CC1)c1ccc(S(=O)(=O)N2CCOCC2)cc1	Lmaj promast 99 | Lmaj promast 1uM inactive
CC(C)(C)c1ccc(C(=O)N2CCC(=O)N(C(COCc3ccccc3)Cc3ccccc3)CC2)cc1 (stereo not given)	Lmaj promast 52 | Lmaj promast 1uM inactive
Cc1nc2ccc(NC(=S)NCCCO)cc2nc1C	none
CC(=O)c1c(N2CCN(c3cccc(Cl)c3)CC2)nc(=S)n(-c2ccccc2)c1C	Lmaj promast 91 | Lmaj promast 1uM inactive
O=C(c1ccccc1)c1c2c(cc3sc4ccccc4[n+]13)-c1cccc3cccc-2c13	Lmaj promast 100 | Lmaj promast 1uM 100
Cc1cccc(C(=O)NC(=S)NNC(=O)c2ccccc2Cl)c1	none
OC12CCCCC1C(c1ccc3c(c1)OCO3)N(Cc1ccccc1F)CC2 (stereo not given)	Lmaj promast 60, Avidin fluor 130 | Lmaj promast 1uM inactive
CCN1CCN(c2cc(C)c3cc(NC(=S)N(CC)CC)ccc3n2)CC1	none
O=C(OCC#CCSc1nc2ccccc2o1)c1ccco1	none
CSc1nc2ccccc2c(=O)n1C1CCOC(C)(C)C1 (stereo not given)	none
O=C(O)CCC(=O)Nc1ccc(N2CCCCCC2)cc1	Lmaj promast 97 | Lmaj promast 1uM 94
C=CCC1(C)C(=O)N(c2ccccc2)c2ccccc21 (stereo not given)	none
Cc1cc(C)c2c(n1)sc1c(-c3ccccc3)c(C#N)c(N)nc12	none
CN(Cc1cnn(C)c1)C(=O)C1CCCCC1C(=O)O (stereo not given)	Lmaj promast 54 | Lmaj promast 1uM inactive
Cc1ccc(C(=O)N2CCN(c3ccccc3)CC2)cc1S(=O)(=O)N1CCCC1	none
COc1cc(/C=C2\C(=O)ON=C2c2ccccc2)cc(Cl)c1O	Lmaj promast 50 | Lmaj promast 1uM inactive
O=C(Nc1ccc(F)c([N+](=O)[O-])c1)c1ccc2c(c1)C(=O)OC2=O	none (no result: Lmaj promast, ABCB1 block, ABCG2 block, GSH fluor, PKD1 kinase inh)
CCOc1cc(C(N)=O)cc(Cl)c1OCc1ccccc1	none
CCn1c(-c2ccc(N(C)C)cc2)nc2ccccc21	Lmaj promast 97 | Lmaj promast 1uM inactive
COc1cc(CN2CCC(C(=O)NC3CCCC3)CC2)cc(Br)c1O	none
CCCCCc1ccc(S(=O)(=O)Nc2cc(C)ccn2)cc1	none (no result: Lmaj promast, ABCB1 block, ABCG2 block, GSH fluor, PKD1 kinase inh)
O=[N+]([O-])c1ccc(NNC(=S)Nc2ccc(F)cc2)cc1	Lmaj promast 101 | Lmaj promast 1uM 79
COc1ccc(NC(=O)c2cccs2)cc1	none
O=C(C1CCC(CNc2nc(=S)[nH]c3ccccc23)CC1)N1CCN(c2ccccn2)CC1 (stereo not given)	Lmaj promast 99 | Lmaj promast 1uM inactive
O=C(N/N=C/c1ccccc1)c1ccc(CN2C(=O)c3cccc4cccc2c34)cc1	none
